Screening data from PubChem BioAssay.
An excerpt weighted towards active compounds, which were near 1.8% of everything screened.
TPT1 inh: C. albicans TPT1 enzyme inhibition; recombinant caTPT1, FP RNA substrate dephosphorylation; inhibition, % at 5 µM; 300,000 tested, 0.81% active; AID 1962;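 active = inhibition above the mean of all tested compounds plus 3 SD, set per screening campaign, cut at about 24% in these data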;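 note: plate controls were DMSO alone for no effect and ferristatin control at 100 nM for full effect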
SENP1 FRET inh: blocks the human SENP1 SUMO protease catalytic domain; AID 624204; 360,000 tested, 0.21% active; recombinant SENP1 catalytic domain, CyPet-SUMO1-YPet FRET cleavage; inhibition, % at 10 µM; Q9P0U3;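 active = inhibition at least 30% at 10 µM, raw YFP signal under a set limit, fluorescence ratio 0.5 to 1.5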;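 note: 0% = enzyme with DMSO and 100% = no enzyme wells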
Target sequence (Q9P0U3 419-644 limits assumed): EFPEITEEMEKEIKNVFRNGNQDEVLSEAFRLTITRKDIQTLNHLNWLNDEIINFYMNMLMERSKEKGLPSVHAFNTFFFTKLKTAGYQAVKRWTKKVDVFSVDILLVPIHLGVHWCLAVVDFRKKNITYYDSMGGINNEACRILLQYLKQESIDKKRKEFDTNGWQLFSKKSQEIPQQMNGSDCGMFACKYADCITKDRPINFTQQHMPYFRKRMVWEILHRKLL
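Test system: hSENP1 catalytic domain, recombinant; Amount: 20 pM final SENP1 enzyme; Medium: Tris pH 8 buffer plus EDTA, NaCl, BME, BSA, NP40, catalase; Schedule: 50 min enzyme reaction, room temperature, light-protected; Technique: FRET fluorescence in CFP and YFP emission channels; Controls: no-enzyme wells low, DMSO-plus-enzyme wells high control.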
UBC9 SUMO inh: inhibitors of human SUMOylation (UBC9). P63279. HTRF SUMOylation assay, SAE1/SAE2 + UBC9, in vitro. inhibition, % at 35 µM. 290,000 tested, 0.36% active. AID 2006; in the data active = inhibition above about 50%, passing the limit was not always enough
Rpn11 inh: inhibitors of human proteasome Rpn11; calls only at 20 µM; human 26S proteasome, Ub4-pepOG fluorescence polarization; 20S core pre-blocked with epoxomicin; 360,000 tested, 0.59% active; O00487; AID 588493;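 active = inhibition at 20 µM, scaled to each plate's controls, above about 33%, limit read from the data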
CSN inh: blocks human CSN-mediated cullin deneddylation. AID 651999. inhibition, % at 12.5 µM. 360,000 tested, 0.38% active. Q92905. Purified CSN, SCF-Nedd8-OG deneddylation, fluorescence polarization;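 active = pattern-corrected inhibition above about 35%, with an unprinted fluorescence ratio check between 0.5 and 1.5, limit read from the data, passing the limit was not always enough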;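 note: 0% = enzyme with substrate and 100% = substrate without enzyme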
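Assay system: purified human Csn5 enzyme expressed in HEK293T cells; measure: % inhibition; also added: SCFSkp2-Nedd8OG substrate at 10 nM final; technique: fluorescence polarization; times: reaction 90 min, room temperature; medium: Tris buffer pH 7.5, NaCl, DTT, Tween-20, trehalose, ovalbumin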
HNF4A DNA FP: change in binding of human HNF4 alpha to DNA; 360,000 tested, 0.3% active; activity change, % at 10 µM; P41235; HNF4a-FITC DNA binding, fluorescence polarization, 1 h; in the data active = activity change above about 30%, passing the limit was not always enough
Target sequence (P41235 whole entry, looked up): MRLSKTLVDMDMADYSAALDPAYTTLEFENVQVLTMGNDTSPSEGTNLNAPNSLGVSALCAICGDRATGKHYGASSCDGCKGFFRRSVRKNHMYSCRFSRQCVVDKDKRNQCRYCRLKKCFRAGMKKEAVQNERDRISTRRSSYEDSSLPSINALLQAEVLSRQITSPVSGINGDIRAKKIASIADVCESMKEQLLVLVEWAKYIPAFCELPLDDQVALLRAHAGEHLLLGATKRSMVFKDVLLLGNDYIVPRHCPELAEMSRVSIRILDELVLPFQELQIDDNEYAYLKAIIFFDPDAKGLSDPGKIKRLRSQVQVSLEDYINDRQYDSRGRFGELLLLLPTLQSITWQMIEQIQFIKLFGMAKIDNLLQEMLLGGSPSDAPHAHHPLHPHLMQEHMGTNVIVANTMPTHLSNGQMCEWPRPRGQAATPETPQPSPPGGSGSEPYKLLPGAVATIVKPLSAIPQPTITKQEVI
caTPT1 confirm: confirmation of Candida albicans TPT1 inhibitors; inhibition, % at 5 µM; shares compounds with TPT1 inh; 2,400 tested, 74% active; recombinant caTPT1, fluorescence polarization, RNase T1 coupled; AID 2149;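 active = inhibition above the primary screen limit, the mean inhibition of all tested compounds plus 3 SD, cut at about 25% in these data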
RNase T1 inh: counter-screen for TPT1 inhibitors: inhibitors of Aspergillus oryzae RNase T1 | 2,400 tested, 83% active | inhibition, % at 5 µM | AID 2153 | shares compounds with TPT1 inh | RNase T1 cleavage, fluorescence polarization, 1536-well;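 active = inhibition above the solvent-only control well mean plus 3 SD, limit set per screening run, cut at about 23% in these data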;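 note: plate controls were DMSO wells with enzyme for no effect and wells without RNase T1 for full effect; inhibitors block cleavage so intact labeled substrate keeps polarization high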
Rpn11 inh conf: confirmation of human proteasome Rpn11 inhibitors; shares compounds with Rpn11 inh; purified human 26S proteasome, Ub4-pepOG fluorescence polarization; proteasome pretreated with epoxomicin; inhibition, % at 20 µM; 1,900 tested, 29% active
MMP-2 inh: blocks human MMP-2, flagging nonselective RPN11 hits; AID 602330; 1,900 tested, 4% active; inhibition, % at 20 µM; shares compounds with Rpn11 inh; recombinant MMP-2, FRET peptide cleavage fluorescence;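 note: human MMP-2 activated beforehand with APMA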
Thrombin inh: blocks bovine thrombin, flagging nonselective RPN11 hits; bovine thrombin cleavage of Ub4-pepOG, fluorescence polarization; 1,900 tested, 13% active; AID 602333; shares compounds with Rpn11 inh; inhibition, % at 20 µM;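 active = mean inhibition at least 40% at 20 µM, or signal 3 deviations below plate average, so some actives read negative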;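 note: plate controls were thrombin with DMSO for no effect and buffer wells lacking thrombin for full effect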
HNF4A confirm: change in binding of human HNF4 alpha to DNA, retest. HNF4A-FITC DNA binding, fluorescence polarization, 1 h. activity change, % at 12.5 µM. shares compounds with HNF4A DNA FP. 210 tested, 99% active; call rule not given here
Numbers without * were called inactive; i = inactive; x = no result shown; + = active, no number. Cut-off read from the data, not from the text of the source, unless noted: active = inhibition above about 40%; inactive = the rest.

SMILES | TPT1 inh | SENP1 FRET inh | UBC9 SUMO inh | Rpn11 inh | CSN inh | HNF4A DNA FP | Rpn11 inh conf | MMP-2 inh | Thrombin inh | others
CCN(CCCCCCN)c1ccc2c(=O)[nH][nH]c(=O)c2c1 | 0.4 | -1.2 | 15.1 | i | -0.6 | 3.6 | x | x | x
Cc1ccc(S(=O)(=O)N2CCN(S(C)(=O)=O)C2C)cc1 (stereo not given) | -1.3 | 0.7 | x | i | 4.6 | 0.8 | x | x | x
O=C(Nc1ccc(S(=O)(=O)Nc2nccs2)cc1)c1ccc(N2C(=O)c3ccccc3C2=O)cc1 | 41.4* | -7.8 | 46.8 | + | 67.2* | 53.3* | 91.3* | -28.9 | 46.0* | caTPT1 confirm=64.8*;RNase T1 inh=77.4*;HNF4A confirm=65.8*
CCOC(=O)C1=C(C)NC(=O)NC1c1ccc(N2CCC(c3ccccc3)=N2)cc1 (stereo not given) | 53.3* | -23.7 | 12.2 | x | 22.2 | 54.9* | x | x | x | caTPT1 confirm=76.5*;RNase T1 inh=87.2*;HNF4A confirm=62.4*
C=CCn1c(SCc2nc3sc4c(c3c(=O)[nH]2)CCCC4)nc2ccccc2c1=O | 26.6* | 4.7 | 1.0 | x | 18.9 | 48.8* | x | x | x | caTPT1 confirm=48.1*;RNase T1 inh=61.8*;HNF4A confirm=65.2*
COc1ccc(C=NNc2ccc([N+](=O)[O-])cc2S(=O)(=O)Nc2ccccc2C(=O)O)cc1OC | x | -30.4 | x | i | 6.7 | 12.0 | x | x | x
N#CCC(=O)N/N=C/c1ccccc1Cl | -2.8 | -4.2 | 31.5 | + | -7.1 | 3.2 | -14.8 | 12.8 | -12.7
COc1cc(NCCCC(C)N)c2ncccc2c1 (stereo not given) | x | -5.0 | x | i | -11.9 | 5.0 | x | x | x
C=C(c1ccccc1)c1ccc(N(C)C)cc1 | -0.8 | 0.8 | -1.8 | i | 11.9 | -1.1 | x | x | x
CSc1nsc(/C=C/Nc2ccc(C(=O)O)cc2)c1C#N | 30.5* | -25.4 | 5.2 | + | 28.5 | 48.9* | 53.2* | -7.5 | 41.7* | caTPT1 confirm=42.6*;RNase T1 inh=52.7*;HNF4A confirm=45.2*
Cn1c(=O)oc2cc(S(=O)(=O)Nc3ccc(C(=O)O)cc3)ccc21 | x | 5.1 | x | i | 2.7 | -4.7 | x | x | x
O=C(Nc1nccs1)c1ccc(-c2ccc([N+](=O)[O-])cc2)o1 | 36.9* | -25.3 | 45.6 | + | 17.1 | 28.7 | -14.2 | -4.2 | + | caTPT1 confirm=34.2*;RNase T1 inh=48.4*
CCCCC1(C)OC(=O)C(=Cc2ccc(N(CC)CC)cc2)C(=O)O1 (stereo not given) | 92.5* | -2.5 | 17.8 | + | 26.8 | 7.4 | 92.1* | -28.9 | 89.6* | caTPT1 confirm=167.1*;RNase T1 inh=154.7*
C=CCSc1nnc(C)c(/C=C/Nc2ccc(Cl)cc2)n1 | 154.8* | -22.0 | 16.6 | x | -1.0 | 50.8* | x | x | x | caTPT1 confirm=132.8*;RNase T1 inh=128.8*;HNF4A confirm=38.4*
N#C/C(=C\c1ccc(-c2ccccc2C(=O)O)o1)c1nc2ccccc2[nH]1 | 94.8* | -27.4 | 6.4 | x | 24.0 | 43.5* | x | x | x | caTPT1 confirm=116.6*;RNase T1 inh=120.6*;HNF4A confirm=91.1*
COc1ccc(O)c(C(=O)c2coc(=N)c(C(=O)Nc3ccc(SC(F)F)cc3)c2)c1 | 63.5* | -31.9 | 17.3 | x | 55.8* | 44.1* | x | x | x | caTPT1 confirm=75.2*;RNase T1 inh=78.0*;HNF4A confirm=64.8*
Cc1c(C)n(Cc2ccccc2)c2ncnc(NCCO)c12 | -0.4 | -1.2 | -13.0 | i | -4.8 | -0.6 | x | x | x
O=S(=O)(c1cccc(-c2n[nH]c(=S)o2)c1)N1CCOCC1 | 0.7 | 1.0 | 24.2 | i | -2.0 | 1.8 | x | x | x
c1ccc(-c2cc3c(-n4cccc4)ncnc3o2)cc1 | -1.6 | -8.2 | 8.2 | i | 11.1 | 2.0 | x | x | x
CCOC(=O)N(C)C[C@@H]1OCc2cnnn2CCCC(=O)N([C@H](C)CO)C[C@H]1C | x | -0.1 | x | i | -1.8 | -1.9 | x | x | x
O=C(NN=Cc1ccccc1Cl)c1ccccc1 | x | 0.6 | x | i | 7.3 | -0.3 | x | x | x
O=C(C1=C(O)C(=O)N(c2ncccn2)C1c1ccc(Cl)c(Cl)c1)c1ccco1 (stereo not given) | 27.8* | 19.0 | 21.9 | + | 48.3* | 14.4 | 23.0 | -5.0 | 20.3 | caTPT1 confirm=30.0*;RNase T1 inh=39.5*
O=[N+]([O-])c1ccc(N/N=C/c2ccc[nH]2)cc1 | 64.4* | -29.9 | -14.9 | + | 15.6 | 33.8 | 51.0* | 30.2 | 34.2 | caTPT1 confirm=64.8*;RNase T1 inh=75.5*
CCN(CC)C(=O)CSC(Nc1ccc(F)cc1)=C(C#N)C#N | 39.7* | -42.9 | 19.5 | x | 15.2 | 37.4* | x | x | x | caTPT1 confirm=40.5*;RNase T1 inh=51.5*;HNF4A confirm=62.0*
COc1ccccc1OCCC(=O)OCC(=O)Nc1cc(S(=O)(=O)N2CCOCC2)ccc1Cl | -1.9 | 1.0 | 1.8 | i | 1.3 | 0.3 | x | x | x
SMILES | TPT1 inh | SENP1 FRET inh | UBC9 SUMO inh | Rpn11 inh | CSN inh | HNF4A DNA FP | Rpn11 inh conf | MMP-2 inh | Thrombin inh | others
COc1cccc(/C=N/n2c(=O)[nH]c3ccccc32)c1OC | 0.2 | 0.3 | 1.0 | i | -4.1 | -0.8 | x | x | x
CC(=O)Nc1ccc2c(c1)nc(CCNC(=O)c1ccccc1)n2C | 0.9 | 2.4 | 23.1 | i | 5.1 | -2.2 | x | x | x
O=C(NN=C1c2ccccc2-c2ccccc21)c1ccccn1 | 0.5 | 0.2 | 10.4 | + | -2.9 | 0.6 | 60.0* | -28.0 | -14.2
CCOc1ccc2cc(/C=C/C(=O)c3ccco3)c(Cl)nc2c1 | 37.2* | -24.1 | 35.8 | x | 33.2 | 34.2* | x | x | x | caTPT1 confirm=57.3*;RNase T1 inh=68.4*;HNF4A confirm=35.6*
c1ccc(CN2CCN(c3nc4ccccc4s3)CC2)cc1 | -1.1 | 0.9 | 7.4 | i | -0.8 | -2.5 | x | x | x
N#Cc1c(Nc2cccc(F)c2)sc2c(O)cc(=O)[nH]c12 | 51.3* | -30.5 | 18.8 | x | 34.5 | 44.2* | x | x | x | caTPT1 confirm=28.7*;RNase T1 inh=40.3*;HNF4A confirm=52.2*
Cc1cccc(-c2noc(CNC(=O)c3ccoc3C)n2)c1 | 34.0* | -68.6 | -1.1 | x | 20.1 | 50.2* | x | x | x | caTPT1 confirm=64.9*;RNase T1 inh=73.9*;HNF4A confirm=32.1*
COc1ccccc1-n1c(CCn2nc(C)c(Br)c2C)n[nH]c1=S | -1.3 | -0.2 | -5.3 | i | -3.3 | -1.2 | x | x | x
Cn1cccc1/C=C1\SC(=S)N(CC(=O)O)C1=O | 107.6* | -42.6 | 3.0 | x | 49.2* | 79.9* | x | x | x | caTPT1 confirm=115.2*;RNase T1 inh=128.6*;HNF4A confirm=116.8*
CCOC(=O)c1nnn2c1nc(Nc1cccc(C(F)(F)F)c1)c1ccccc12 | -2.3 | 0.8 | 19.4 | + | 2.5 | -3.4 | 6.5 | -8.3 | 0.5
